# Measured values published in ChEMBL document CHEMBL1932924, “Design, synthesis, and biological evaluation of 4-phenylpyrrole derivatives as novel androgen receptor antagonists” (Bioorg Med Chem, 2012).
# Assays:
# [1] = target: T1, Androgen receptor (Homo sapiens, UniProt P10275); experiment: Displacement of [17-alpha-methyl-3H]-mibolerone from human androgen receptor expressed in HEK293 derived FreeStyle293F cells after 3 hrs; type: cell-based
# T1 sequence (P10275 whole entry): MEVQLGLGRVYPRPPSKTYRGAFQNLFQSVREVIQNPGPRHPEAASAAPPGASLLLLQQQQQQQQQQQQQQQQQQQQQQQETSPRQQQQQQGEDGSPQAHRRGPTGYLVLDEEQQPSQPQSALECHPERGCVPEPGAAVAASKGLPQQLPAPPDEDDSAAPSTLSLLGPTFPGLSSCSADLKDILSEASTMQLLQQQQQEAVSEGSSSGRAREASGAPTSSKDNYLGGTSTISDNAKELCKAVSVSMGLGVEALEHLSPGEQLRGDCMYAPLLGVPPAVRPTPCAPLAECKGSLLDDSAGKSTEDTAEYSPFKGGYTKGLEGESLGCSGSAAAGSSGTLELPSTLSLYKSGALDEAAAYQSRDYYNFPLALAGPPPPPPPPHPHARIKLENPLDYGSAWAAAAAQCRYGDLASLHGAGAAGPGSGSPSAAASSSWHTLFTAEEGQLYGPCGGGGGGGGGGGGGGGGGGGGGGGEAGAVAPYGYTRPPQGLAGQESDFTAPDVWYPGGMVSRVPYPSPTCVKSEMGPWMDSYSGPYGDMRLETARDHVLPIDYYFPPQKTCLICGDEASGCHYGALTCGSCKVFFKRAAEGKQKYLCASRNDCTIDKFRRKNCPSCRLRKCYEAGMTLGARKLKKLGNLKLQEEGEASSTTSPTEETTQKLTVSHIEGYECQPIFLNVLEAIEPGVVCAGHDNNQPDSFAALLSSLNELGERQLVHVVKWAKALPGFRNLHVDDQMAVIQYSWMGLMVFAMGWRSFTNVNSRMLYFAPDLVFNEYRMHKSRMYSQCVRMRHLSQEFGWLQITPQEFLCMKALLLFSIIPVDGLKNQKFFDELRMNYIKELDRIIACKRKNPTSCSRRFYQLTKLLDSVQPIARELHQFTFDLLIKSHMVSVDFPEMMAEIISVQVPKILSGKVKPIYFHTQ
# [2] = target: T2, Androgen receptor (Homo sapiens, UniProt P10275, T878A); experiment: Displacement of [17-alpha-methyl-3H]-mibolerone from human androgen receptor T877A mutant expressed in HEK293 derived FreeStyle293F cells after 3 hrs; type: cell-based
# [3] = target: T1, Androgen receptor; experiment: Antagonist activity at human androgen receptor expressed in COS7 cells assessed as inhibition of DHT-induced luciferase activity after 24 hrs by reporter gene assay; type: functional, cell-based, COS-7
# [4] = target: T2, Androgen receptor; experiment: Antagonist activity at human androgen receptor T877A mutant expressed in COS7 cells assessed as inhibition of DHT-induced luciferase activity after 24 hrs by reporter gene assay; type: functional, cell-based, COS-7
# [5] = target: T3, Androgen receptor (Homo sapiens, UniProt P10275, W742C); experiment: Antagonist activity at human androgen receptor W741C mutant expressed in COS7 cells assessed as inhibition of DHT-induced luciferase activity after 24 hrs by reporter gene assay; type: functional, cell-based, COS-7
# [6] = target: T1, Androgen receptor; experiment: Agonist activity at human androgen receptor expressed in COS7 cells assessed as luciferase activity after 24 hrs by reporter gene assay; type: functional, cell-based, COS-7
# [7] = target: T2, Androgen receptor; experiment: Agonist activity at human androgen receptor T877A mutant expressed in COS7 cells assessed as luciferase activity after 24 hrs by reporter gene assay; type: functional, cell-based, COS-7
# [8] = target: T3, Androgen receptor; experiment: Agonist activity at human androgen receptor W741C mutant expressed in COS7 cells assessed as luciferase activity after 24 hrs by reporter gene assay; type: functional, cell-based, COS-7
# [9] = Solubility in aqueous buffer solution at pH 6.8; type: physicochemical
# How it was run: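 DMSO stock added to aqueous buffer at pH 6.8 and incubated. Precipitate removed by filtration; filtrate concentration measured by HPLC.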
# [10] = AUC in mouse at 5 mg/kg, po; type: ADME, organism-based; set-up: dose 5 mg/kg, route oral; settings: plasma
# How it was run: (§1)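 Mice given a single oral 5 mg/kg dose; n = 3. AUC, bioavailability (F) and mean residence time derived from plasma exposure.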
# [11] = Oral bioavailability in mouse at 5 mg/kg; type: ADME, organism-based; settings: in vivo; how it was run: as §1
# [12] = Mean residence time in mouse at 5 mg/kg, po; type: ADME, organism-based; set-up: dose 5 mg/kg, route oral; settings: in vivo; how it was run: as §1
# [13] = test system: Mus musculus; experiment: Antiandrogenic activity in ICR mouse assessed as ventral prostate weight at 2.5 mg/kg, po bid administered for 7 days (reference value: 14.6 +/- […]); type: functional, Prostate gland
# How it was run: (§2)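 8-week-old male ICR mice, intact, dosed orally for seven days; n = 8 per group. Ventral prostate weighed the day after the last dose. Reduction = decrease in test group ÷ decrease in castrated group × 100. Controls are vehicle-treated mice. Significance by Williams test or unpaired Student's test versus control.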
# [14] = test system: Mus musculus; experiment: Antiandrogenic activity in ICR mouse assessed as ventral prostate weight at 7.5 mg/kg, po bid administered for 7 days (reference value: 14.6 +/- […]); type: functional, Prostate gland; how it was run: as §2
# [15] = test system: Mus musculus; experiment: Antiandrogenic activity in ICR mouse assessed as ventral prostate weight at 25 mg/kg, po bid administered for 7 days (reference value: 14.6 +/- […]); type: functional, Prostate gland; how it was run: as §2
# [16] = test system: Mus musculus; experiment: Antiandrogenic activity in ICR mouse assessed as reduction of ventral prostate weight at 2.5 mg/kg, po bid administered for 7 days relative to control; type: functional, Prostate gland; set-up: scale not given: the % may be the effect or the level left; how it was run: as §2
# [17] = test system: Mus musculus; experiment: Antiandrogenic activity in ICR mouse assessed as reduction of ventral prostate weight at 7.5 mg/kg, po bid administered for 7 days relative to control; type: functional, Prostate gland; set-up: scale not given: the % may be the effect or the level left; how it was run: as §2
# [18] = test system: Mus musculus; experiment: Antiandrogenic activity in ICR mouse assessed as reduction of ventral prostate weight at 25 mg/kg, po bid administered for 7 days relative to control; type: functional, Prostate gland; set-up: scale not given: the % may be the effect or the level left; how it was run: as §2
# [19] = Antitumor activity against human JDCaP cells expressing wild type AR xenografted in testosterone propionate-challenged castrated BALB/c nude mouse assessed as decrease in tumor volume at 3.125 mg/kg, po bid administered for 29 days measured on day 28 (reference value: 681.8 +/- 75 mm3); type: functional
# How it was run: (§3)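 Nude mice carrying JDCaP tumours, n = 7 per group, castrated and given s.c. testosterone propionate 0.2 mg/kg once daily for 29 days. Oral twice-daily dosing in 0.5% methylcellulose over the same period; controls get vehicle plus TP. Tumour volume measured weekly. T/C = increase in tumour volume versus control × 100.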
# [20] = Antitumor activity against human JDCaP cells expressing wild type AR xenografted in testosterone propionate-challenged castrated BALB/c nude mouse assessed as decrease in tumor volume at 6.25 mg/kg, po bid administered for 29 days measured on day 28 (reference value: 681.8 +/- 75 mm3); type: functional; how it was run: as §3
# [21] = Antitumor activity against human JDCaP cells expressing wild type AR xenografted in testosterone propionate-challenged castrated BALB/c nude mouse assessed as decrease in tumor volume at 3.125 mg/kg, po bid administered for 29 days measured on day 28 relative to control; type: functional; how it was run: as §3
# [22] = Antitumor activity against human JDCaP cells expressing wild type AR xenografted in testosterone propionate-challenged castrated BALB/c nude mouse assessed as decrease in tumor volume at 6.25 mg/kg, po bid administered for 29 days measured on day 28 relative to control; type: functional; how it was run: as §3
# [23] = (§4) Antitumor activity against human LNCaP-FGC cells expressing androgen receptor W741C/[…] mutant xenografted in castrated BALB/c nude mouse assessed as effect on tumor volume at 25 mg/kg, po bid administered for 29 days measured on day 28 (reference value: 402 +/- 47.7 mm3); type: functional, LNCaP-Clone-FGC
# [24] = Antitumor activity against human LNCaP-FGC cells expressing androgen receptor W741C/[…] mutant xenografted in castrated BALB/c nude mouse assessed as effect on tumor volume at 25 mg/kg, po bid administered for 29 days measured on day 28 relative to control; type: functional, LNCaP-Clone-FGC
# [25] = as §4, with “decrease in prostate specific antigen level in plasma” for “effect on tumor volume”, “35.8” for “402”, “10.7 ng/mL)” for “47.7 mm3)”; type: functional, LNCaP-Clone-FGC
# [26] = test system: Mus musculus; experiment: Toxicity in BALB/c mouse assessed as body weight at 25 mg/kg, po bid administered for 29 days measured on day 28 (reference value: 17.6 +/- 0.4g); type: organism-based; set-up: dose 25 mg/kg, route oral; settings: in vivo, 696 h
# [27] = test system: Mus musculus; experiment: Antiandrogenic activity in ICR mouse assessed as reduction of ventral prostate weight at 100 mg/kg, po qd administered for 7 days relative to control; type: functional, Prostate gland; set-up: scale not given: the % may be the effect or the level left
# How it was run: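 Male ICR mice, 8 weeks old, n=8, dosed orally for seven days with vehicle and castrated groups. Prostate weighed the day after the last dose. % reduction = treated-group weight decrease ÷ castrated-group decrease × 100.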
# [28] = Antitumor activity against human JDCaP cells expressing wild type AR xenografted in testosterone propionate-challenged castrated BALB/c nude mouse assessed as decrease in tumor volume at 20 mg/kg, po bid administered for 29 days measured on day 28 (reference value: 1736.6 +/- 486.2 mm3); type: functional
# How it was run: (§5)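 JDCaP tumours in nude mice (n=7) castrated the day after grouping. Testosterone propionate 0.2 mg/kg sc once daily for 29 days. Oral drug or 0.5% methylcellulose vehicle for the same period. Tumour volume measured weekly. T/C = volume increase vs testosterone-treated vehicle control × 100.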
# [29] = Antitumor activity against human JDCaP cells expressing wild type AR xenografted in testosterone propionate-challenged castrated BALB/c nude mouse assessed as decrease in tumor volume at 20 mg/kg, po qd administered for 29 days measured on day 28 relative to control; type: functional; how it was run: as §5
# [30] = (§6) Antitumor activity against human LNCaP-FGC cells expressing androgen receptor W741C/[…] mutant xenografted in castrated BALB/c nude mouse assessed as effect on tumor volume at 20 mg/kg, po qd administered for 29 days measured on day 28 (reference value: 402 +/- 47.7 mm3); type: functional, LNCaP-Clone-FGC
# [31] = Antitumor activity against human LNCaP-FGC cells expressing androgen receptor W741C/[…] mutant xenografted in castrated BALB/c nude mouse assessed as effect on tumor volume at 20 mg/kg, po qd administered for 29 days measured on day 28 relative to control; type: functional, LNCaP-Clone-FGC
# How it was run: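 LNCaP-cxD2 flank xenografts in BALB/c nude mice, grouped at ~200 mm3 (n=7) and castrated next day. Oral dosing for 29 days, vehicle 0.5% methylcellulose. Weekly caliper volumes. T/C = tumour volume increase vs castration (vehicle) group × 100.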
# [32] = as §6, with “decrease in prostate specific antigen level in plasma” for “effect on tumor volume”, “35.8” for “402”, “10.7 ng/mL)” for “47.7 mm3)”; type: functional, LNCaP-Clone-FGC
# How it was run: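 LNCaP-cxD2 flank xenografts in castrated BALB/c nude mice (n=7), grouped at ~200 mm3. Oral dosing for 29 days from castration, vehicle 0.5% methylcellulose. Blood taken at study end for plasma PSA.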
# [33] = test system: Mus musculus; experiment: Toxicity in BALB/c mouse assessed as body weight at 20 mg/kg, po qd administered for 29 days measured on day 28 (reference value: 17.6 +/- 0.4g); type: organism-based; set-up: dose 20 mg/kg, route oral; settings: in vivo, 696 h
# T2 sequence (P10275 whole entry T878A): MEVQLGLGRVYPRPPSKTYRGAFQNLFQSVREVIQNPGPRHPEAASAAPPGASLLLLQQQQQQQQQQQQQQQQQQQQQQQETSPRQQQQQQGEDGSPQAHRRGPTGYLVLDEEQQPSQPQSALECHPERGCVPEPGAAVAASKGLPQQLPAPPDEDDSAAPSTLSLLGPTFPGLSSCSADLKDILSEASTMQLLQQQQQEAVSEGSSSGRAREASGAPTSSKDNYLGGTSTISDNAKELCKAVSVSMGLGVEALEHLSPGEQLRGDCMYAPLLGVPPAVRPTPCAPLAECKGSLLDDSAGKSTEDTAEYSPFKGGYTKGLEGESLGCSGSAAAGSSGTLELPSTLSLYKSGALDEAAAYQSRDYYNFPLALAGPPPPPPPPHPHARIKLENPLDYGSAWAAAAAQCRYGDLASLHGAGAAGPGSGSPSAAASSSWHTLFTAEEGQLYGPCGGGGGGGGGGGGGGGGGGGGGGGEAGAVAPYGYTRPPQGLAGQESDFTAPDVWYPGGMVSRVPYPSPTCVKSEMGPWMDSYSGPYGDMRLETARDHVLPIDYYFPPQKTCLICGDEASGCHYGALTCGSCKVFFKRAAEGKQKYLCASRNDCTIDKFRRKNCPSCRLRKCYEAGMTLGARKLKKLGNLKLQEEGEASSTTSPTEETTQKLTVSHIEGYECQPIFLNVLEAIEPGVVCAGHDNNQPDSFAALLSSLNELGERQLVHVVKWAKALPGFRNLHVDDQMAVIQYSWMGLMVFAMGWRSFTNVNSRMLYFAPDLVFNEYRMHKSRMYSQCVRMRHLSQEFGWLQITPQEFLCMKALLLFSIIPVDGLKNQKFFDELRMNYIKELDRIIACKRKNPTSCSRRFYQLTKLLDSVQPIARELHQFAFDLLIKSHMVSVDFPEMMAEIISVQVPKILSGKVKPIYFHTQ
# T3 sequence (P10275 whole entry W742C): as the sequence (P10275 whole entry T878A) above, with W742C, A878T counted along it
compound,measurement,setting,value
Cc1c(C#N)c(-c2ccc(C#N)cc2)c(C)n1Cc1cnc(Cl)c(CO)c1,IC50,[1],0.037 µM
same,IC50,[2],0.1 µM
same,IC50,[3],0.025 µM
same,IC50,[4],0.11 µM
same,IC50,[5],0.28 µM
same,EC50,[6],> 10 µM
same,EC50,[7],> 10 µM
same,EC50,[8],> 10 µM
same,solubility,[9],0.015 mg/mL
same,AUC,[10],19.2 µg·h/mL
same,bioavailability,[11],104%
same,MRT,[12],4.85 h
same,Activity,[13],13.4 mg
same,Activity,[14],12.2 mg
same,Activity,[15],8.9 mg
same,Activity,[16],16%
same,Activity,[17],31%
same,Activity,[18],74%
same,Activity,[19],88.4 mm3
same,Activity,[20],94.8 mm3
same,T/C,[21],-44.7%
same,T/C,[22],-44.8%
same,Activity,[23],269.3 mm3
same,T/C,[24],15.8%
same,Activity,[25],1 ng/mL
same,Activity,[26],22.9 g
CC(O)(CS(=O)(=O)c1ccc(F)cc1)C(=O)Nc1ccc(C#N)c(C(F)(F)F)c1 (stereo not drawn) [BICALUTAMIDE],Activity,[27],40%
same,Activity,[28],212.2 mm3
same,T/C,[29],-70.2%
same,Activity,[30],461.5 mm3
same,T/C,[31],137.9%
same,Activity,[32],38.5 ng/mL
same,Activity,[33],17.9 g
